KCNQ1 act: human KCNQ1 channel potentiation or activation; P51787; CHO-K1 KCNQ1, thallium flux FluxOR fluorescence; hits give high values; B-score at 10 µM; 0.35% of 310,000 active;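 active = fluorescence ratio B-score, a plate-corrected score, at least three library SD, with initial intensity B-score within 5 SD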
Target sequence (P51787 whole entry, looked up): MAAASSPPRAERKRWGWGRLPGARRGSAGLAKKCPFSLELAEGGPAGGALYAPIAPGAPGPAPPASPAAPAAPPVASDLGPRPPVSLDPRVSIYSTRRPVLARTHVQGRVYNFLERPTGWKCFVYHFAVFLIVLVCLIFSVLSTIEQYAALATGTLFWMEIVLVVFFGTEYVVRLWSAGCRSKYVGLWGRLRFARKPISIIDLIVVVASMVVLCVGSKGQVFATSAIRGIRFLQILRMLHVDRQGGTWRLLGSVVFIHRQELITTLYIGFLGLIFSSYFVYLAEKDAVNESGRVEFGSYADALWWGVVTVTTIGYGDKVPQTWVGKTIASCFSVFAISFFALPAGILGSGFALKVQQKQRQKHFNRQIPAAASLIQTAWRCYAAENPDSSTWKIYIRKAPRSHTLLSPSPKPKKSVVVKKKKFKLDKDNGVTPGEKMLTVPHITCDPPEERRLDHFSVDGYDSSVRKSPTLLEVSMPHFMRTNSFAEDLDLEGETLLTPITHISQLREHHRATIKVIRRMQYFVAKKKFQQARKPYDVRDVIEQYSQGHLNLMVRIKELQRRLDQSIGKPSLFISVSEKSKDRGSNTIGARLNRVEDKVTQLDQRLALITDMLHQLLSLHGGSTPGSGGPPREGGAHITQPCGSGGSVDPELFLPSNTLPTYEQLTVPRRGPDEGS
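System: Stable KCNQ1 CHO-K1 line | Incubation: 90 min dye loading and 20 min compound exposure, both at room temperature | Measure: Ratio B score | Medium: Assay buffer for compound exposure, DMSO matched across wells | Compound dosing: Single-concentration screen | Probe or stimulus: K+/Tl+ depolarizing stimulus | Measured by: Kinetic FluxOR fluorescence, 10 s baseline plus 110 s post-stimulus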
hERG rescue: shields human hERG channel from block by proarrhythmic agents; Q12809; CHO-hERG, FluxOR thallium flux, dofetilide IC70 present; activation (rescue from dofetilide block), less the hit threshold, % at 10 µM; 0.51% of 310,000 active; AID 1511;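 active = activation above the mean of controls blocked by dofetilide plus 5 SD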;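 also: thallium influx through hERG after potassium depolarization seen as dye fluorescence rise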
KCNK3 block: human KCNK3 channel inhibition, primary screen. O14649. CHO-KCNK3 thallium flux, FluxOR fluorescence; hits give low values. B-score at 10 µM. 0.84% of 340,000 active. AID 602410;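 active = B-score under library mean minus 4 SD, starting fluorescence ratio at most library mean plus 5 SD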;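 also: more negative B-score means stronger inhibition of thallium flux through KCNK3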
KCNQ1 block: blocks the human KCNQ1 potassium channel; P51787; CHO-K1 KCNQ1, FluxOR thallium flux fluorescence; hits give high values; B-score at 10 µM; 1.3% of 310,000 active;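 active = compounds whose thallium flux B-score, printed positive for inhibition, exceeds three library SD while starting fluorescence stays within three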;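 also: channel opened by potassium depolarization with thallium stimulus after 20 min compound exposure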
KCNK9 block: blocks the human KCNK9 two-pore domain potassium channel; 1.2% of 310,000 active; B-score at 10 µM; HEK293 KCNK9, FluxOR thallium flux fluorescence; hits give low values; Q9NPC2;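 active = ratio B-score over 3 SD below the library mean, with starting fluorescence within 5 SD of its mean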;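 also: negative B-score means less thallium flux so channel inhibition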
KCNK9 inh conf: confirmation of human KCNK9 potassium channel inhibitors | HEK293 KCNK9 cells, FluxOR thallium flux fluorescence | 43% of 4,900 active | AID 492992 | shares compounds with KCNK9 block | inhibition, % at 10 µM;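 active = thallium signal inhibited by more than 5 SD of the compound-free buffer control wells, on both duplicate plates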
Kir21 sel: selectivity of KCNK9 modulators against mouse Kir2.1; shares compounds with KCNK9 block; Kir2.1 cells, FluxOR thallium flux fluorescence; inhibition, % at 10 µM; 4% of 4,900 active; AID 492993;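 active = thallium signal drop more than 5 SD beyond the mean of the no-compound control wells, seen in both duplicate plates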;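 also: signal is fluorescence rise after thallium addition divided by baseline fluorescence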
HEK293 Tl ctr: non-induced cell nonspecific activity of KCNK9 modulators | shares compounds with KCNK9 block | non-induced KCNK9-HEK293, FluxOR thallium flux | inhibition, % at 10 µM | 40% of 4,900 active;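 active = thallium signal drop beyond 5 SD of the untreated control mean, on both duplicate plates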
Large screens that a line does not name were inactive (follow-up assays come after a bar, where shown). Compounds with a hit are over-represented: about 3.1% of the library has one in this group of screens.

CCn1c(=NC(=O)CSC(C)=O)sc2cc(OC)ccc21	KCNK9 block -13.8 | KCNK9 inh conf 60.0% | Kir21 sel inactive | HEK293 Tl ctr 31.5%
COc1ccc(OC)c(NS(=O)(=O)c2c(C(=O)N3CCCCCC3)c(C)n(C)c2C)c1	none
Cc1ccsc1CNS(=O)(=O)c1ccc(F)cc1	none
O=S(=O)(c1ccccc1)N1CCN(C/C=C/c2ccccc2)CC1	none | KCNK9 inh conf inactive | Kir21 sel inactive | HEK293 Tl ctr inactive
CC(C)C[C@@H](CNCC(=O)[C@H](C)NC(=O)c1[nH]cnc1C(=O)N[C@H](CN)CC(C)C)NC(=O)c1nc[nH]c1C(=O)N[C@@H](C)C(=O)O	none (no result: KCNQ1 act, hERG rescue, KCNQ1 block, KCNK9 block)
Cc1ccc(S(=O)(=O)N2c3ccccc3OCC2C(C)(C)C)cc1 (stereo not given)	none
Cc1cc(C)n(-c2nc(NCCN(C)C)c3c4c(sc3n2)COC(C)(C)C4)n1	none
CC(C)C(=O)Nc1nc(-c2ccc3c(c2)CCN3C(=O)C2CC2)cs1	KCNK9 block -8.9 | KCNK9 inh conf inactive | Kir21 sel inactive | HEK293 Tl ctr inactive
CCOC(=O)CC1C(=O)NCCN1c1nc2ccc(C)cn2c(=O)c1/C=C1\SC(=S)N(CC(C)C)C1=O (stereo not given)	KCNQ1 block 8, KCNK9 block -9.9 | KCNK9 inh conf 46% | Kir21 sel 43% | HEK293 Tl ctr 62%
CCCN1CCN(c2nc(-c3cccs3)nc3ccccc23)CC1	none
O=C(NC1CCC(O)CC1)c1ccc(NS(=O)(=O)c2cccc([N+](=O)[O-])c2)cc1 (stereo not given)	none (no result: KCNQ1 act, hERG rescue, KCNQ1 block, KCNK9 block)
C(=N\N(Cc1ccccc1)c1ccccc1)/c1ccco1	KCNK9 block -8.1 | KCNK9 inh conf inactive | Kir21 sel inactive | HEK293 Tl ctr 42%
Cc1ccc(C2=NN(C(=O)CCC(=O)O)C(c3ccc4c(c3)OCO4)C2)cc1 (stereo not given)	none
COc1ccc(C(=O)N/N=C/c2ccc(OC(=O)c3ccccc3)cc2)cc1	none
C/C(=N\NC(=S)NC(C)C)c1ccccc1	none
CC(C(=O)Nc1cccnc1)c1ccc([N+](=O)[O-])cc1 (stereo not given)	none
CCN(CC)c1ccc(/C=N/N2CCN(Cc3ccc(C)cc3)CC2)c(O)c1	none | KCNK9 inh conf inactive | Kir21 sel inactive | HEK293 Tl ctr inactive
CCCCSc1nnc(-c2ccccc2)c2ccccc12	KCNK9 block -15 | KCNK9 inh conf 38% | Kir21 sel inactive | HEK293 Tl ctr 42%
COc1ccc(C2CC(c3ccccc3)=NN2c2ccc(Cl)c(C(=O)O)c2)cc1 (stereo not given)	none
NC(=O)c1nsc(C(=O)N(c2ccccc2)C(C(=O)NCc2ccc(F)cc2)c2ccc(O)cc2)c1N (stereo not given)	none
CC(C)CC(c1nnnn1C(C)C)N1CCN(c2cccc(Cl)c2)CC1 (stereo not given)	KCNK9 block -9.9 | KCNK9 inh conf 44% | Kir21 sel inactive | HEK293 Tl ctr 40%
Clc1ccccc1CN(Cc1ccco1)Cc1nnnn1C1CCCC1	KCNK9 block -9.9 | KCNK9 inh conf 60% | Kir21 sel 47% | HEK293 Tl ctr 41%
CC(=O)Nc1ncc(Sc2ccc([N+](=O)[O-])cc2)s1	none (no result: KCNQ1 act, hERG rescue, KCNQ1 block, KCNK9 block)
CC(=O)c1ccc(OCCCCOc2ccc(C(C)=O)cc2)cc1	none
CC(C)Cn1c2c(c(O)c(C(=O)Nc3ncccc3O)c1=O)CCCC2	KCNK9 block -9.7 | KCNK9 inh conf 55% | Kir21 sel inactive | HEK293 Tl ctr 40%
O=S(=O)(NCC(c1ccco1)N1CCN(c2ccccc2F)CC1)c1ccc(F)cc1 (stereo not given)	KCNK9 block -13 | KCNK9 inh conf 46% | Kir21 sel inactive | HEK293 Tl ctr 34%
CC(/C=N/Nc1nc(N2CCCCC2)nc(N2CCCCC2)n1)=C\c1ccccc1	KCNK9 block -12 | KCNK9 inh conf 55% | Kir21 sel inactive | HEK293 Tl ctr 27%
CCCN(CC(=O)Nc1cccc(Br)c1)CC(=O)Nc1ccc(F)c(F)c1F	KCNK9 block -15 | KCNK9 inh conf 72% | Kir21 sel inactive | HEK293 Tl ctr 50%
CCOC(=O)c1c(C)c(C(=O)N2CCN(c3cccc(Cl)c3)CC2)c(C)n1C	none | KCNK9 inh conf inactive | Kir21 sel inactive | HEK293 Tl ctr inactive
O=C(CCn1nc(-c2ccccc2)ccc1=O)N1CCN(c2ccccn2)CC1	none
Cc1cc(C)n(-c2nc(NCCC(C)C)c3c4c(sc3n2)COC(C)(C)C4)n1	KCNK9 block -12 | KCNK9 inh conf 58% | Kir21 sel inactive | HEK293 Tl ctr 32%
CCCN(CCC)C(=O)Cn1c(=O)c2ccccc2n2c(=S)sc(-c3ccccc3C)c12	none | KCNK9 inh conf inactive | Kir21 sel inactive | HEK293 Tl ctr inactive
CC1CCCCN1C(=O)CSc1nc(C2CC2)nc2c1cnn2-c1ccccc1 (stereo not given)	KCNK9 block -11.2 | KCNK9 inh conf 56.0% | Kir21 sel inactive | HEK293 Tl ctr inactive
COc1cccc(/C(C)=N/N=C(\C)c2cccc(OC)c2)c1	KCNK9 block -14 | KCNK9 inh conf 60% | Kir21 sel inactive | HEK293 Tl ctr inactive
CC(Oc1ccc(Br)cc1)c1nc2c3ccccc3nc(=S)n2[nH]1 (stereo not given)	KCNQ1 act 10 | KCNK9 inh conf inactive | Kir21 sel inactive | HEK293 Tl ctr inactive
O=C(Oc1ccccc1)c1cccc2cccc(C(=O)Oc3ccccc3)c12	KCNK9 block -9.2 | KCNK9 inh conf 42% | Kir21 sel inactive | HEK293 Tl ctr 26%
CCN1CCN(c2cc(C)c3cc(NC(=O)c4cccc(OC)c4)ccc3n2)CC1	none
N=c1c2c(-c3ccccc3)c(-c3ccccc3)n(Cc3ccco3)c2ncn1Cc1ccccc1	KCNQ1 block 10, KCNK9 block -15 | KCNK9 inh conf 60% | Kir21 sel 52% | HEK293 Tl ctr 28%
CN1C/C(=C/c2ccccc2[N+](=O)[O-])C(=O)/C(=C\c2ccccc2[N+](=O)[O-])C1	none (no result: KCNQ1 act, hERG rescue, KCNQ1 block, KCNK9 block)
